# Reference: ChEMBL document CHEMBL4014342, “Subtly Modulating Glycogen Synthase Kinase 3 β: Allosteric Inhibitor Development and Their Potential for the Treatment of Chronic Diseases” (J Med Chem, 2017)
# The source made the active and inactive calls. No cut-off for these calls is given here.
# Key:
# [1] = molecular target: T1, Glycogen synthase kinase-3 beta (Homo sapiens, UniProt P49841); experiment: Allosteric inhibition of human recombinant full length N-terminal GST-tagged GSK3beta expressed in fall armyworm Sf9 cells after 30 min in presence of ATP by kinase glo luminescent assay
# Procedure, shortened: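 Human recombinant GSK-3β (20 ng) with prephosphorylated peptide substrate, 50 μM in the 20 μL substrate mix, and ATP, 2 μM in that mix. Buffer: 50 mM HEPES pH 7.5, 1 mM EDTA, 1 mM EGTA, 15 mM Mg acetate; DMSO ≤1%. Incubated 30 min at 30 °C, then Kinase-Glo added and luminescence read after 10 min.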
# Target sequence in this assay (P49841 whole entry): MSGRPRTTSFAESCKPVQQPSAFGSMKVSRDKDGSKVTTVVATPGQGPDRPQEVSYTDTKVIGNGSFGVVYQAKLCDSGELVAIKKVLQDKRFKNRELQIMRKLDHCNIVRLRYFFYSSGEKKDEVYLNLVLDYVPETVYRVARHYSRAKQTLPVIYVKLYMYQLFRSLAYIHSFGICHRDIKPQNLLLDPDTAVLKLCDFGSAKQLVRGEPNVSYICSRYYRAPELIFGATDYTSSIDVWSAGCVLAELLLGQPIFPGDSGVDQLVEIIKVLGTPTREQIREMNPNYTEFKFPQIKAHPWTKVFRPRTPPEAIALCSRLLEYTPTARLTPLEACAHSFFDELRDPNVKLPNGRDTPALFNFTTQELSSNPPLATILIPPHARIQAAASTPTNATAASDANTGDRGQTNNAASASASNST
# [2] = molecular target: T1, Glycogen synthase kinase-3 beta; experiment: Allosteric inhibition of GSK3beta in human LN18 cells assessed as decrease in beta-catenin translocation from cytoplasm to nucleus at 10 uM after 72 hrs by DAPI-satining based confocal microscopic analysis; type: cell-based
# Procedure, shortened: (§1)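 LN18 glioblastoma cells (DMEM, 10% FBS, 2 mM glutamine) and SH-SY5Y neuroblastoma cells (DMEM, 10% FBS, 10 mM glutamine; 37 °C, 5% CO2) were grown on glass coverslips and exposed to compound at 10 μM for 72 h, with vehicle controls. Cells were fixed in 4% paraformaldehyde and permeabilized with Triton X-100. β-Catenin was stained with mouse anti-β-catenin and an Alexa-488 secondary, nuclei with DAPI, and localization imaged by confocal microscopy.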
# Target sequence in this assay (P49841 whole entry, looked up): as the sequence (P49841 whole entry) above
# [3] = molecular target: T1, Glycogen synthase kinase-3 beta; experiment: Allosteric inhibition of GSK3beta in human […] cells assessed as decrease in beta-catenin translocation from cytoplasm to nucleus at 10 uM after 72 hrs by DAPI-satining based confocal microscopic analysis; type: cell-based; procedure, shortened: as §1
# Target sequence in this assay (P49841 whole entry, looked up): as the sequence (P49841 whole entry) above
# [4] = Cytotoxicity against motor neurons obtained from SMA patient derived iPSC assessed as cell death at >1.25 uM after 7 days; type: cell-based; conditions: human, motor neuron, 168 h
# Procedure, shortened: (§2)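 SMA type I/II patient iPSCs were differentiated into motor neurons over 15 days: LDN/SB431542, retinoic acid, BDNF, smoothened agonist, then DAPT/Ara-C. Cells were dissociated onto astrocyte-coated wells in Neurobasal with B27/N2 and BDNF, GDNF and CNTF, and treated 7 days with DMSO or increasing compound concentrations. After fixation, cells were immunostained for Islet1/MAP2 with Hoechst nuclear stain and imaged automatically. Survival is expressed as Islet1+ MN counts relative to DMSO wells, for each line.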
# [5] = molecular target: T1, Glycogen synthase kinase-3 beta; experiment: Non-competitive allosteric inhibition of human recombinant full length N-terminal GST-tagged GSK3beta expressed in fall armyworm Sf9 cells at 2.5 to 5 uM using GS2 as substrate measured at constant substrate levels and varying ATP levels after 30 mins by ADP-Glo kinase Assay
# Procedure, shortened: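 Human recombinant GSK-3β kinetics with ATP varied from 1 to 50 μM, inhibitor at 2.5 or 5 μM, and GS-2 held constant, stated as 25 μM in the methods and 12.5 μM in the legend. Read by ADP-Glo and analyzed by double-reciprocal plots. Each point is the mean of two experiments, each run in duplicate.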
# Target sequence in this assay (P49841 whole entry, looked up): as the sequence (P49841 whole entry) above
# [6] = molecular target: T1, Glycogen synthase kinase-3 beta; experiment: Non-competitive allosteric inhibition of human recombinant full length N-terminal GST-tagged GSK3beta expressed in fall armyworm Sf9 cells at 2 to 5 uM using GS2 as substrate measured at varying substrate levels and constant ATP levels after 30 mins by Double-reciprocal plot analysis
# Procedure, shortened: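 Human recombinant GSK-3β kinetics with GS-2 substrate varied from 12.5 to 100 μM, ATP held at 1 μM, and inhibitor at 2 or 5 μM. Analyzed by Lineweaver–Burk double-reciprocal plots. Each point is the mean of two experiments, each run in duplicate.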
# Target sequence in this assay (P49841 whole entry, looked up): as the sequence (P49841 whole entry) above
# Motor neuron = experiment: Increase in survival of motor neurons obtained from SMA patient derived iPSC after 7 days by Hoechst 33342-staining based fluorescence assay; type: functional, cell-based; conditions: Homo sapiens; procedure, shortened: as §2
# Myoblast [7] = experiment: Induction of myoblast differentiation in CDM1 patient-derived human primary myoblasts after 4 days by bright field microscopic method; type: functional, cell-based
# Myoblast [8] = experiment: Induction of myoblast differentiation in CDM1 patient-derived human primary myoblasts assessed as increase in desmin expression after 4 days by Western blot analysis; type: functional, cell-based
# Procedure, shortened: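 CDM1 patient primary myoblasts, about 1,000 repeats and fewer than 15–20 passages, with control myoblasts. Grown in F10-based medium, then switched to fusion medium (DMEM, horse serum, insulin) changed daily. Compound in DMSO was added at different doses with fresh fusion medium each day. After 4 days, myotube RIPA extracts were probed by Western blot for desmin, with actin as control.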
smiles,measurement,setting,value
CCCCCCCC(=O)NNC(=O)c1c(O)c2ccccc2n(CC)c1=O,IC50,[1],> 20 µM
Cn1c(=O)c(C(=O)NNCCC#N)c(O)c2ccccc21,IC50,[1],> 20 µM
CCn1c(=O)c(C(=O)NNC(=O)CCc2c[nH]c3ccccc23)c(O)c2ccccc21,IC50,[1],> 20 µM
Cn1cc(C2=C(c3ccc(Cl)cc3Cl)C(=O)NC2=O)c2ccccc21,inhibition,[2],inactive
same,inhibition,[3],inactive
CCCCCCCCCCCC(=O)NNC(=O)c1c(O)c2ccccc2n(CC(C)C)c1=O,IC50,[1],> 20 µM
Cn1c(=O)c(C(=O)NNC(=O)Cc2ccccc2)c(O)c2ccccc21,IC50,[1],> 20 µM
CCn1c(=O)c(C(=O)NNC(=O)CCc2ccc(O)cc2)c(O)c2ccccc21,IC50,[1],> 20 µM
O=C1Cc2c([nH]c3ccc([N+](=O)[O-])cc23)-c2ccccc2N1 [ALSTERPAULLONE],inhibition,[2],inactive
same,inhibition,[3],inactive
same,Activity,[4],Toxic
CCCCCCCC(=O)NNC(=O)c1c(O)nc2ccccc2c1O,IC50,[1],> 20 µM
CCCCCCCCCCCC(=O)NNC(=O)c1c(O)c2ccc(Cl)cc2n(CC)c1=O,inhibition,[5],Active
same,inhibition,[6],Active
CCCCCCCC(=O)NNC(=O)c1c(O)c2ccccc2n(CC=C(C)C)c1=O,IC50,[1],7.11 µM
CCCCCCCC(=O)NNC(=O)c1c(O)c2cc(F)ccc2[nH]c1=O,IC50,[1],> 20 µM
CCCCCCCCCCCC(=O)NNC(=O)c1c(O)c2ccccc2n(CC=C(C)C)c1=O,IC50,[1],7.78 µM
CCCCCCCCCCCC(=O)NNC(=O)c1c(O)c2ccccc2n(CC)c1=O,inhibition,[2],Active
same,inhibition,[3],Active
same,Activity,[4],Non-Toxic
same,Activity,Motor neuron,Dose-dependent effect
Cn1c(=O)c(C(=O)NNC(=O)CCc2c[nH]c3ccccc23)c(O)c2ccccc21,IC50,[1],> 20 µM
CCCCCCCCCCCC(=O)NNC(=O)c1c(O)c2cc(Br)ccc2n(CC)c1=O,inhibition,[5],Active
same,inhibition,[6],Active
same,inhibition,[2],Active
same,inhibition,[3],Active
same,Activity,Myoblast [7],Dose-dependent effect
same,Activity,Myoblast [8],Active
same,Activity,[4],Non-Toxic
same,Activity,Motor neuron,Dose-dependent effect
Cn1c(=O)c(C(=O)NNC(=O)c2ccccc2)c(O)c2ccccc21,IC50,[1],> 20 µM
CCCCCCNC(=O)c1c(O)c2ccccc2n(C)c1=O,IC50,[1],> 20 µM
CC(=O)NNC(=O)c1c(O)c2ccccc2n(C)c1=O,IC50,[1],> 20 µM
Cn1c(=O)c(C(=O)NCC(=O)NCC(=O)OCc2ccccc2)c(O)c2ccccc21,IC50,[1],> 20 µM
